Results on three molecules are retold here after paper PMC10354499 (RSC Advances, 2023).

Molecules are shown by their SMILES.

One data set has as its system MCF-7 cells. The note with it: read-out: IC50 (MCF-7); known breast cancer antineoplastic drug; cited from earlier work.
For the next data set, the system named is CT-DNA relative to BSA. As to the kind of experiment: Relative stability constant ln. The note with it: natural logarithm of ratio of CT-DNA to BSA binding constants. Summed up:
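KDNA: CT-DNA (0–8 μM) was titrated against 20 μM test compound in PBS with ~2% (v/v) DMSO final. Mixtures were incubated 10 min and read by UV-vis, with DNA absorbance cancelled in the reference. KDNA was the slope/intercept ratio of [DNA]/(εa−εf) vs [DNA] (Wolfe–Shimer). KBSA: 0–10 μM compound was added to 6 μM BSA in PBS pH 7.2, 10 min at 25 °C, A280 read, Benesi–Hildebrand fit.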

In the next data set the test system is HEK-293 cells. As to the kind of experiment: Selective toxicity, MTT assay in HEK-293 cells. Type of data set: cell-based, human. The note with it: at respective MCF-7 IC50 concentration, 24 hours, MTT. The method in brief:
(§1)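 HEK-293 cells were grown in DMEM with 10% FBS, 1% penicillin–streptomycin, 1% L-glutamine and 2.5% HEPES. Cells were seeded at 15 000 cells/well, held 24 h (37 °C, 5% CO2), then exposed to test compound for 24 h. MTT (5 mg mL−1 in PBS) plus medium was added for 4 h, then aspirated, and formazan was dissolved in DMSO. Absorbance was read at 570/690 nm; percentage viability by formula, triplicate.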
For orientation: Tetrazolium assays rely on reduction of a dye to a coloured formazan, in cell work by metabolically active cells.

The nature of data set [1]: Selective toxicity, MTT assay in HEK-293 cells. The note with it: human, HEK-293 cells. Type of data set: cell-based, human. Summed up:
as §1

On to `CC[C@]1(O)C[C@@H]2CN(CCc3c([nH]c4ccccc34)[C@@](C(=O)OC)(c3cc4c(cc3OC)N(C)[C@H]3[C@@](O)(C(=O)OC)[C@H](OC(C)=O)[C@]5(CC)C=CCN6CC[C@]43[C@@H]65)C2)C1` [Vinoblastine, vinblastine], for which the IC50 with MCF-7 cells is 10.2 ± 0.39 µM.

As for `CC1(C)CC(=O)C2=C(C1)Oc1ncnc(Nc3cccc(-[c-]4cccc4)c3)c1C2c1ccccc1F.[Fe+2].c1cc[cH-]c1` (centres unmarked) [Compound 3j, 4-((3-Ferrocenylphenyl)amino)-5-(2-fluorophenyl)-8,8-dimethyl-5,7,8,9-tetrahydro-6H-chromeno[2,3-d]pyrimidin-6-one], the “ln(KDNA/KBSA)” value in the data set with CT-DNA relative to BSA was “highest”. Besides, the “cell viability (HEK-293)” value in the data set with HEK-293 cells worked out at 107.43%.

As to `CC1(C)CC(=O)C2=C(C1)Oc1ncnc(Nc3ccccc3)c1C2c1ccccc1F` (centres unmarked) [Compound 3a, 5-(2-Fluorophenyl)-8,8-dimethyl-4-(phenylamino)-5,7,8,9-tetrahydro-6H-chromeno[2,3-d]pyrimidin-6-one], the “ln(KDNA/KBSA)” value in the data set on CT-DNA relative to BSA is “lowest”. This molecule also showed a viability at 24 h in data set [1] of 96.6%.

A word on the IC50: it is the midpoint of a concentration-inhibition curve. For orientation: viability means a per cent measure of how many cells are alive, often set against a control. Lower therefore signals a greater loss of cells.
